Laboratory results as given in ChEMBL document CHEMBL1154912, “Moluccensins H-J, 30-ketophragmalin limonoids from Xylocarpus moluccensis” (J Nat Prod, 2010).
Values after ≈ are worked out from the molar mass of the structure shown. Active and inactive are the calls of the source. The rule behind the calls is not given here.

How the values were obtained:
BT-474 = assay: Cytotoxicity against human BT474 cells after 3 days by MTT assay; format: functional, cell-based; conditions: BT-474, 72 h
How it was run: (§1)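 Cells grown in RPMI-1640 with 25 mM HEPES, 0.25% sodium bicarbonate, 5% FBS and 100 µg/mL kanamycin. Freshly trypsinized cells seeded at 5000 per well, compound added from DMSO-diluted stock, cultured three days. Attached cells stained with MTT, bound dye solubilized, absorbance read at 540 nm. IC50 (50% growth inhibition) averaged from at least six independent determinations.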

[1] = Cytotoxicity against human ChaGo cells after 3 days by MTT assay; format: functional, cell-based; conditions: 72 h; how it was run: as §1
HepG2 = assay: Cytotoxicity against human HepG2 cells after 3 days by MTT assay; format: functional, cell-based; conditions: HepG2, 72 h; how it was run: as §1
[2] = Cytotoxicity against human KATO III cells after 3 days by MTT assay; format: functional, cell-based, KATO III cell; conditions: 72 h; how it was run: as §1
SW-620 = assay: Cytotoxicity against human SW620 cells after 3 days by MTT assay; format: functional, cell-based; conditions: SW-620, 72 h; how it was run: as §1
Staphylococcus hominis = assay: Antibacterial activity against Staphylococcus hominis ATCC 27844 by broth microdilution method; format: functional
How it was run: (§2)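 Broth microdilution per NCCLS protocol in Mueller Hinton broth; serial doubling dilutions from 0.5 to 256 µg/mL; final inoculum 5 × 10^5 cfu/mL. MIC taken as lowest concentration with no visible growth judged by turbidity.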

Enterococcus faecalis = assay: Antibacterial activity against Enterococcus faecalis ATCC 29212 by broth microdilution method; format: functional; how it was run: as §2

MIC (Staphylococcus hominis) [µg/mL]	MIC (Enterococcus faecalis) [µg/mL]	SMILES	IC50 (BT-474) [µg/mL]	IC50 [1] [µg/mL]	IC50 (HepG2) [µg/mL]	IC50 [2] [µg/mL]	IC50 (SW-620) [µg/mL]	Activity (Staphylococcus hominis)	Activity (Enterococcus faecalis)
		COC(=O)C[C@H]1[C@]2(C)C[C@]3(O)[C@@](O)(C(=O)C4=C(CC[C@]5(C)C4=CC(=O)O[C@H]5c4ccoc4)[C@]13C)[C@H]2OC(C)=O [MOLUCCENSIN H]	> 10	> 10	> 10	> 10	> 10	inactive	inactive
256 (≈ 460 µM)	223 (≈ 401 µM)	COC(=O)C[C@H]1[C@]2(C)C[C@@]3(O)[C@]1(C)[C@H]1CC[C@]4(C)C(=C1C(=O)[C@@]3(OC)[C@H]2OC(C)=O)CC(=O)O[C@H]4c1ccoc1 [MOLUCCENSIN I]	> 10	> 10	> 10	> 10	> 10		
		COC(=O)C[C@H]1[C@]2(C)C[C@]3(O)[C@@H](C(=O)C4=C5CC(=O)O[C@@H](c6ccoc6)[C@]5(C)CC[C@@H]4[C@]13C)[C@H]2OC(C)=O [MOLUCCENSIN J]	> 10	> 10	> 10	> 10	> 10	inactive	inactive
